Data taken from ChEMBL document CHEMBL5724801, “EUbOPEN Chemogenomics Library - Multiplex” (2024).
Values joined by “and” are separate entries in the source; they are usually repeats but may differ in a detail not shown here. Identical values can stand only once.

System: U2OS
Assay: Multiplex assay against U2OS
Assay type: toxicity, cell-based
Conditions: human
In short: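 Live cells were stained at seeding with Hoechst33342, BioTracker Green Microtubule Cytoskeleton Dye, MitoTracker Red and Annexin V Alexa Fluor 680, then imaged on a CQ1 microscope at 37°C and 5% CO2 after compound addition. CellPathfinder machine-learning gating split cells into Hoechst high-intensity objects or normal cells. Normal cells were split into healthy, pyknosed or fragmented nuclei, and pyknosed cells into mitotic or apoptotic. Tubulin, mitochondrial-mass and membrane-permeability phenotypes are per cents of healthy-nucleus cells.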

[1] = 12 h, 1 µM, compound concentration 1 uM
[2] = 12 h, 10 µM, compound concentration 10 uM
[3] = 24 h, 1 µM, compound concentration 1 uM
[4] = 24 h, 10 µM, compound concentration 10 uM
[5] = 48 h, 1 µM, compound concentration 1 uM
[6] = 48 h, 10 µM, compound concentration 10 uM

CCCOc1ccc2[nH]cc(C3=CCNCC3)c2n1.Cl
Population Apoptotic (%) [1]: 80% and 87%
Population Fragmented Nuclei (%) [1]: 31% and 13%
Population Healthy Nuclei (%) [1]: 58% and 78%
Population Hoechst High Intensity Objects (%) [1]: 2% and 1%
Population Membrane Permeable-Phenotype (%) [1]: 2% and 11%
Population Mitochondria Different-Phenotype (%) [1]: 1% and 7%
Population Mitotic Cells (%) [1]: 19% and 12%
Population Normal (%) [1]: 97% and 98%
Population Pyknosed Nuclei (%) [1]: 9% and 8%
Population Tubulin-Different-Phenotype (%) [1]: 1% and 5%
Total Cell Count [1]: 218 and 98
Population Apoptotic (%) [2]: 86% and 60%
Population Fragmented Nuclei (%) [2]: 24% and 17%
Population Healthy Nuclei (%) [2]: 66% and 74%
Population Hoechst High Intensity Objects (%) [2]: 4% and 0%
Population Membrane Permeable-Phenotype (%) [2]: 6% and 12%
Population Mitochondria Different-Phenotype (%) [2]: 5%
Population Normal (%) [2]: 96% and 100%
Population Pyknosed Nuclei (%) [2]: 8% and 7%
Population Tubulin-Different-Phenotype (%) [2]: 3% and 6%
Total Cell Count [2]: 275 and 134
Population Apoptotic (%) [3]: 70% and 90%
Population Fragmented Nuclei (%) [3]: 27% and 18%
Population Healthy Nuclei (%) [3]: 61% and 73%
Population Hoechst High Intensity Objects (%) [3]: 1% and 2%
Population Membrane Permeable-Phenotype (%) [3]: 6% and 3%
Population Mitochondria Different-Phenotype (%) [3]: 1% and 3%
Population Normal (%) [3]: 98% and 97%
Population Pyknosed Nuclei (%) [3]: 10% and 8%
Population Tubulin-Different-Phenotype (%) [3]: 3% and 2%
Total Cell Count [3]: 252 and 138
Population Apoptotic (%) [4]: 92% and 72%
Population Fragmented Nuclei (%) [4]: 25% and 14%
Population Healthy Nuclei (%) [4]: 66% and 78%
Population Hoechst High Intensity Objects (%) [4]: 3% and 0%
Population Membrane Permeable-Phenotype (%) [4]: 5% and 11%
Population Mitochondria Different-Phenotype (%) [4]: 3% and 2%
Population Normal (%) [4]: 96% and 99%
Population Pyknosed Nuclei (%) [4]: 8% and 6%
Population Tubulin-Different-Phenotype (%) [4]: 3% and 4%
Total Cell Count [4]: 323 and 162
Population Apoptotic (%) [5]: 91% and 75%
Population Fragmented Nuclei (%) [5]: 19%
Population Healthy Nuclei (%) [5]: 69% and 74%
Population Hoechst High Intensity Objects (%) [5]: 2%
Population Membrane Permeable-Phenotype (%) [5]: 5% and 9%
Population Mitochondria Different-Phenotype (%) [5]: 3%
Population Normal (%) [5]: 97%
Population Pyknosed Nuclei (%) [5]: 10% and 6%
Population Tubulin-Different-Phenotype (%) [5]: 1% and 3%
Total Cell Count [5]: 350 and 183
Population Apoptotic (%) [6]: 100% and 94%
Population Fragmented Nuclei (%) [6]: 18% and 13%
Population Healthy Nuclei (%) [6]: 75% and 78%
Population Hoechst High Intensity Objects (%) [6]: 4% and 0%
Population Membrane Permeable-Phenotype (%) [6]: 5% and 6%
Population Mitochondria Different-Phenotype (%) [6]: 2% and 3%
Population Mitotic Cells (%) [6]: 0% and 5%
Population Normal (%) [6]: 95% and 99%
Population Pyknosed Nuclei (%) [6]: 6% and 7%
Population Tubulin-Different-Phenotype (%) [6]: 3%
Total Cell Count [6]: 423 and 243

Cl.Clc1ccc2nsnc2c1NC1=NCCN1 [TIZANIDINE HYDROCHLORIDE]
Population Apoptotic (%) [1]: 82% and 85%
Population Fragmented Nuclei (%) [1]: 20% and 10%
Population Healthy Nuclei (%) [1]: 73% and 78%
Population Hoechst High Intensity Objects (%) [1]: 2% and 1%
Population Membrane Permeable-Phenotype (%) [1]: 6% and 3%
Population Mitochondria Different-Phenotype (%) [1]: 1% and 2%
Population Mitotic Cells (%) [1]: 17% and 14%
Population Normal (%) [1]: 97% and 98%
Population Pyknosed Nuclei (%) [1]: 5% and 10%
Population Tubulin-Different-Phenotype (%) [1]: 2% and 3%
Total Cell Count [1]: 306 and 140
Population Apoptotic (%) [2]: 77% and 90%
Population Fragmented Nuclei (%) [2]: 31% and 22%
Population Healthy Nuclei (%) [2]: 61% and 66%
Population Hoechst High Intensity Objects (%) [2]: 2%
Population Membrane Permeable-Phenotype (%) [2]: 7% and 14%
Population Mitochondria Different-Phenotype (%) [2]: 2% and 7%
Population Mitotic Cells (%) [2]: 22% and 10%
Population Normal (%) [2]: 97%
Population Pyknosed Nuclei (%) [2]: 6% and 10%
Total Cell Count [2]: 280 and 98
Population Apoptotic (%) [3]: 90% and 89%
Population Fragmented Nuclei (%) [3]: 19% and 15%
Population Healthy Nuclei (%) [3]: 72% and 73%
Population Hoechst High Intensity Objects (%) [3]: 0% and 4%
Population Membrane Permeable-Phenotype (%) [3]: 4% and 7%
Population Mitochondria Different-Phenotype (%) [3]: 2% and 4%
Population Mitotic Cells (%) [3]: 9% and 10%
Population Normal (%) [3]: 99% and 95%
Population Pyknosed Nuclei (%) [3]: 8% and 11%
Population Tubulin-Different-Phenotype (%) [3]: 5% and 6%
Total Cell Count [3]: 381 and 172
Population Apoptotic (%) [4]: 65% and 86%
Population Fragmented Nuclei (%) [4]: 29% and 25%
Population Healthy Nuclei (%) [4]: 62% and 61%
Population Hoechst High Intensity Objects (%) [4]: 2%
Population Membrane Permeable-Phenotype (%) [4]: 4% and 12%
Population Mitochondria Different-Phenotype (%) [4]: 1% and 7%
Population Mitotic Cells (%) [4]: 34% and 13%
Population Normal (%) [4]: 97%
Population Pyknosed Nuclei (%) [4]: 8% and 13%
Population Tubulin-Different-Phenotype (%) [4]: 1% and 11%
Total Cell Count [4]: 327 and 118
Population Apoptotic (%) [5]: 86% and 90%
Population Fragmented Nuclei (%) [5]: 11% and 17%
Population Healthy Nuclei (%) [5]: 80% and 74%
Population Hoechst High Intensity Objects (%) [5]: 1% and 3%
Population Membrane Permeable-Phenotype (%) [5]: 2% and 5%
Population Mitochondria Different-Phenotype (%) [5]: 1% and 2%
Population Mitotic Cells (%) [5]: 13% and 9%
Population Normal (%) [5]: 98% and 96%
Population Pyknosed Nuclei (%) [5]: 7% and 8%
Population Tubulin-Different-Phenotype (%) [5]: 2% and 3%
Total Cell Count [5]: 512 and 260
Population Apoptotic (%) [6]: 93% and 76%
Population Fragmented Nuclei (%) [6]: 18% and 22%
Population Healthy Nuclei (%) [6]: 75% and 65%
Population Hoechst High Intensity Objects (%) [6]: 2% and 4%
Population Membrane Permeable-Phenotype (%) [6]: 5% and 15%
Population Mitochondria Different-Phenotype (%) [6]: 1% and 5%
Population Normal (%) [6]: 97% and 95%
Population Pyknosed Nuclei (%) [6]: 6% and 11%
Population Tubulin-Different-Phenotype (%) [6]: 3% and 7%
